One block for each molecule: values may come before it.
How the values were obtained:
[1] = molecular target: Calcium/calmodulin-dependent protein kinase type II subunit delta (Homo sapiens) (UniProt Q13557); assay: Inhibition of human recombinant CaMK2d at 500 nM in presence of ATP by radiometric assay relative to control
[2] = molecular target: Ribosomal protein S6 kinase alpha-4 (Homo sapiens) (UniProt O75676); assay: Inhibition of human recombinant MSK2 at 500 nM in presence of ATP by radiometric assay relative to control
[3] = molecular target: Cyclin-dependent kinase 1 (Homo sapiens) (UniProt P06493); assay: Inhibition of human recombinant CDC2 at 500 nM related to control ULK1
Cyclin-dependent kinase 1 (Homo sapiens), sequence (P06493 whole entry, looked up): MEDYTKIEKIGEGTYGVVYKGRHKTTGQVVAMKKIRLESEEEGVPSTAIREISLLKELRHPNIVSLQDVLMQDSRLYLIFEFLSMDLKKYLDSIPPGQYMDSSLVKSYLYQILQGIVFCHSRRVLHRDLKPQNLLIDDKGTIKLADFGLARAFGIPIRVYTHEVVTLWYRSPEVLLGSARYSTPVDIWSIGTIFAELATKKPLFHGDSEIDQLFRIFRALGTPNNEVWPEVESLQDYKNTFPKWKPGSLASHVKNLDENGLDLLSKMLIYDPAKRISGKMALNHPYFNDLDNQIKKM

[4] = molecular target: RAC-gamma serine/threonine-protein kinase (Homo sapiens) (UniProt Q9Y243); assay: Inhibition of human recombinant AKT3 at 15 nM in presence of ATP by radiometric assay relative to control
Procedure, shortened: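 Panel of 327 recombinant human kinases in radiometric activity assays, each screened in duplicate at a single inhibitor concentration; percent activity remaining relative to vehicle control, percent inhibition taken as 100 minus activity remaining.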

[5] = molecular target: Receptor tyrosine-protein kinase erbB-2 (Homo sapiens) (UniProt P04626); assay: Inhibition of human recombinant ErbB2 at 15 nM in presence of ATP by radiometric assay relative to control
Receptor tyrosine-protein kinase erbB-2 (Homo sapiens), sequence (P04626 whole entry): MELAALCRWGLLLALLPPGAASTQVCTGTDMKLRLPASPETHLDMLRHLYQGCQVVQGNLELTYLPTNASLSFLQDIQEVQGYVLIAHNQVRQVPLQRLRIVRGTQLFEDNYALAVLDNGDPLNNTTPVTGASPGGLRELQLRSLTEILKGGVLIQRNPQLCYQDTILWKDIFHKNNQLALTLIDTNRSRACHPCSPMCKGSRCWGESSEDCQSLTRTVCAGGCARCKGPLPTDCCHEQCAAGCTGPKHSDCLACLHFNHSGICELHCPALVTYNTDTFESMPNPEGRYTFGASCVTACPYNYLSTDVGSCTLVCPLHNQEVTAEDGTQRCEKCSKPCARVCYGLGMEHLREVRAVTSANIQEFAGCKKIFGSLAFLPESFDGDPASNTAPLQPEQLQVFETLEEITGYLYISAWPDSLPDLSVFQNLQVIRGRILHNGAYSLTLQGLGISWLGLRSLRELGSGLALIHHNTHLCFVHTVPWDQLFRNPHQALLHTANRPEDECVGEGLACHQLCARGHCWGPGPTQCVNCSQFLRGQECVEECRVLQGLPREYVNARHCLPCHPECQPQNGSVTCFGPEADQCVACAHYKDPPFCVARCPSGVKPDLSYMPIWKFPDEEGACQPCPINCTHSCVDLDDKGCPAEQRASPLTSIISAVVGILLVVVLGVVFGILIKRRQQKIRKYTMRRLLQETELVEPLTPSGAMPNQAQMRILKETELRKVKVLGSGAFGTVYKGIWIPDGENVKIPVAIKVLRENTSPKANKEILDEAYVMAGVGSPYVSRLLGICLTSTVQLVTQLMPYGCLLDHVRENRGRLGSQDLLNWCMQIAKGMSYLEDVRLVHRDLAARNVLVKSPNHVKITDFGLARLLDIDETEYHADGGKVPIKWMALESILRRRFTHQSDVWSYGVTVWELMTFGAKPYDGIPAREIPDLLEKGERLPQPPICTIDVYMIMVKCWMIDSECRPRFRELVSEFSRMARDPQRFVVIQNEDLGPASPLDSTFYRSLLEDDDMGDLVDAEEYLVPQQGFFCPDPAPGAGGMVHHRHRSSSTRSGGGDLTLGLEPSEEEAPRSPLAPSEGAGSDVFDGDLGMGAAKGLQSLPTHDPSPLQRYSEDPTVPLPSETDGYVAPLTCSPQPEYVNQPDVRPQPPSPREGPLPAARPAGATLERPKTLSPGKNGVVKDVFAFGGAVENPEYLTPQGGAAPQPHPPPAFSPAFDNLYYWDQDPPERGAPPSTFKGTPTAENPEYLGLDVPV

[6] = molecular target: Dual specificity mitogen-activated protein kinase kinase 2 (Homo sapiens) (UniProt P36507); assay: Inhibition of human recombinant MAP2K2 at 15 nM in presence of ATP by radiometric assay relative to control
Dual specificity mitogen-activated protein kinase kinase 2 (Homo sapiens), sequence (P36507 whole entry): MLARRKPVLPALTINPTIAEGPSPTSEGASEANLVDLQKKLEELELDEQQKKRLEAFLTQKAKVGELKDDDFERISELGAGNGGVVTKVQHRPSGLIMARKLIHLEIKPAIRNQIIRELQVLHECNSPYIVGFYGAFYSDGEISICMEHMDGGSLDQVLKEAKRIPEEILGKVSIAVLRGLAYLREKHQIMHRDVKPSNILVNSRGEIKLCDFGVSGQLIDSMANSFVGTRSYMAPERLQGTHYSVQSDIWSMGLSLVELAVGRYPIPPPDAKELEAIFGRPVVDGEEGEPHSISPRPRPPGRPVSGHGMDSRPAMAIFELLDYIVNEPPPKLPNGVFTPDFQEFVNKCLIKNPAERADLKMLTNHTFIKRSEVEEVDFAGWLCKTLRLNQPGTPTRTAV

[7] = molecular target: Calcium/calmodulin-dependent protein kinase type II subunit alpha (Homo sapiens) (UniProt Q9UQM7); assay: Inhibition of human recombinant CaMK2a at 15 nM related to control ULK1
[8] = molecular target: Myosin light chain kinase, smooth muscle (Homo sapiens) (UniProt Q15746); assay: Inhibition of human recombinant smMLCK at 15 nM related to control ULK1
Myosin light chain kinase, smooth muscle (Homo sapiens), sequence (Q15746 whole entry): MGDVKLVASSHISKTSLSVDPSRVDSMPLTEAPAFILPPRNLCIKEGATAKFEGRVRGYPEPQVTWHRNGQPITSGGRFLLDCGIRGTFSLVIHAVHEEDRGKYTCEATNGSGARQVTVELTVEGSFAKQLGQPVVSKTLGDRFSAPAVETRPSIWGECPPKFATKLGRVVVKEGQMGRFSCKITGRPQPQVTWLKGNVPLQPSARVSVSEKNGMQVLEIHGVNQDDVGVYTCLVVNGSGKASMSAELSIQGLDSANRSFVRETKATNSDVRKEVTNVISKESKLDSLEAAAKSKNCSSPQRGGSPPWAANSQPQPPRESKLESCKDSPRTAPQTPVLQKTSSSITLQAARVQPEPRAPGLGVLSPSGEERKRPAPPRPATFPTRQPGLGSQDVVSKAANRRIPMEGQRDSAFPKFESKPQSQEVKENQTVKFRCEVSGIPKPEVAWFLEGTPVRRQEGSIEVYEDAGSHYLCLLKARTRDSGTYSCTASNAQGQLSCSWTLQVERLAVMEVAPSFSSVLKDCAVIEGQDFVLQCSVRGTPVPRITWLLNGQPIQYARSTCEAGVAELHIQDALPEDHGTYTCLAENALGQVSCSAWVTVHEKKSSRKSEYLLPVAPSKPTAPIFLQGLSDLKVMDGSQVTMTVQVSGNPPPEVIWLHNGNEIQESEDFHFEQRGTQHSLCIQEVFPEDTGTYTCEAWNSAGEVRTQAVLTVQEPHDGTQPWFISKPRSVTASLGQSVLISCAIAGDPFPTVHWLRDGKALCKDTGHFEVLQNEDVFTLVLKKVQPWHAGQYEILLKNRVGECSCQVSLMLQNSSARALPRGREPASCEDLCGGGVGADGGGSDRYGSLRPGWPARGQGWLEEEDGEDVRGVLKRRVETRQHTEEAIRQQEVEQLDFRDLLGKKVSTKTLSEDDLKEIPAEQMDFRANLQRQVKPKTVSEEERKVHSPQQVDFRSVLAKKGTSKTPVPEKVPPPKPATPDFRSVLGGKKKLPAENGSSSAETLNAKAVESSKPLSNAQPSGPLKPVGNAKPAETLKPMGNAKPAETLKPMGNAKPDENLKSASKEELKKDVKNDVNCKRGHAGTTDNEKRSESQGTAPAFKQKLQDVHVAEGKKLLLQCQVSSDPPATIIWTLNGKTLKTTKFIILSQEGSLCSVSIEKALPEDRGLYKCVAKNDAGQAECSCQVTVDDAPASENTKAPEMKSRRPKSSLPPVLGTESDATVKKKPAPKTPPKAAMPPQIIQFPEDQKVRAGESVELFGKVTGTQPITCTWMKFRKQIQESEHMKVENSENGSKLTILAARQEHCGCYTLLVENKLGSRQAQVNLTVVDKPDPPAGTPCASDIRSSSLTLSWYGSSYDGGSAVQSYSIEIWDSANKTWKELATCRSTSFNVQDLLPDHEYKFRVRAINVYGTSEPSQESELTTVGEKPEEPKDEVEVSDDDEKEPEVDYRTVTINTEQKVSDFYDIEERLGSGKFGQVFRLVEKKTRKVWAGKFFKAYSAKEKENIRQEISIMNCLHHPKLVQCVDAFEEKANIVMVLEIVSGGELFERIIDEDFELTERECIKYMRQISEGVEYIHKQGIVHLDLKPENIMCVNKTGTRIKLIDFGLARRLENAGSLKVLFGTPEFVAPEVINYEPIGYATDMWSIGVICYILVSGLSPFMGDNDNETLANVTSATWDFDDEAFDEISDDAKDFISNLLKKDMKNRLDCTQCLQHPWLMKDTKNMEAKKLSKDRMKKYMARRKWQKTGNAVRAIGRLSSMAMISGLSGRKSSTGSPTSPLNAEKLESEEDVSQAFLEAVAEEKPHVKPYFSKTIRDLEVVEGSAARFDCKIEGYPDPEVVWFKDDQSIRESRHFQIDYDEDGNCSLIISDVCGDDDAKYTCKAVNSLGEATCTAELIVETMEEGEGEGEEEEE

U2OS = assay: Inhibition of autophagy in human U2OS cells assessed as BafA1-induced LC3B-II accumulation preincubated with compound for 3 hrs followed by BafA1 induction and measured after 1.5 hr under starvation condition by immunoblotting analysis; type: functional, cell-based; details: dose <= 5.0 µM, time 4.5 hrs
Procedure, shortened: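 U2OS cells kept 3 hr in full growth medium or HBSS-based starvation medium with or without inhibitor; BafA1-induced LC3B-II accumulation quantified by immunoblotting against β-actin.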

[9] = molecular target: Dual specificity protein kinase CLK1 (Homo sapiens) (UniProt P49759); assay: Inhibition of human recombinant CLK1 at 40 nM in presence of ATP by radiometric assay relative to control
[10] = molecular target: Serine/threonine-protein kinase PAK 5 (Homo sapiens) (UniProt Q9P286); assay: Inhibition of human recombinant PAK5 at 40 nM in presence of ATP by radiometric assay relative to control
Serine/threonine-protein kinase PAK 5 (Homo sapiens), sequence (Q9P286 whole entry, looked up): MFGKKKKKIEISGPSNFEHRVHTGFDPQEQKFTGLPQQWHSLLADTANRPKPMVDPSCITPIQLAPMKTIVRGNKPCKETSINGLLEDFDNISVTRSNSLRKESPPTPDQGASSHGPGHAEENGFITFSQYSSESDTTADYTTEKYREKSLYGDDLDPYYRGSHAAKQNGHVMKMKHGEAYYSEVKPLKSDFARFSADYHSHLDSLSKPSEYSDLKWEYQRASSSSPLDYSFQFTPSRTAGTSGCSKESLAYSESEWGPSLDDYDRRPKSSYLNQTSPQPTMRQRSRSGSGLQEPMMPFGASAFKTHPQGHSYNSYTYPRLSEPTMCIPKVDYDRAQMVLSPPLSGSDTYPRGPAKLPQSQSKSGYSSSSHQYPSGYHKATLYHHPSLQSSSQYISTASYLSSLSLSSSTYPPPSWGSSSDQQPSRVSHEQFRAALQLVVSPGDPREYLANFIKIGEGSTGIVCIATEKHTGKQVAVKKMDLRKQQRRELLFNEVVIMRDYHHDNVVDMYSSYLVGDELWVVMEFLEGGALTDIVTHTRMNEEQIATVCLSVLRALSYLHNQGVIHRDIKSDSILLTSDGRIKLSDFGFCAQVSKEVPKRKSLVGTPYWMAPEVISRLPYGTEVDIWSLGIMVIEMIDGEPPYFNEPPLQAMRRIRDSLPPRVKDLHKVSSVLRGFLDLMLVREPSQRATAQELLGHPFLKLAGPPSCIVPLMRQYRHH

[11] = molecular target: T1, Serine/threonine-protein kinase BRSK1 (Homo sapiens) (UniProt Q8TDC3); assay: Inhibition of human recombinant BRSK1 at 40 nM related to control ULK1
T1 sequence (whole entry): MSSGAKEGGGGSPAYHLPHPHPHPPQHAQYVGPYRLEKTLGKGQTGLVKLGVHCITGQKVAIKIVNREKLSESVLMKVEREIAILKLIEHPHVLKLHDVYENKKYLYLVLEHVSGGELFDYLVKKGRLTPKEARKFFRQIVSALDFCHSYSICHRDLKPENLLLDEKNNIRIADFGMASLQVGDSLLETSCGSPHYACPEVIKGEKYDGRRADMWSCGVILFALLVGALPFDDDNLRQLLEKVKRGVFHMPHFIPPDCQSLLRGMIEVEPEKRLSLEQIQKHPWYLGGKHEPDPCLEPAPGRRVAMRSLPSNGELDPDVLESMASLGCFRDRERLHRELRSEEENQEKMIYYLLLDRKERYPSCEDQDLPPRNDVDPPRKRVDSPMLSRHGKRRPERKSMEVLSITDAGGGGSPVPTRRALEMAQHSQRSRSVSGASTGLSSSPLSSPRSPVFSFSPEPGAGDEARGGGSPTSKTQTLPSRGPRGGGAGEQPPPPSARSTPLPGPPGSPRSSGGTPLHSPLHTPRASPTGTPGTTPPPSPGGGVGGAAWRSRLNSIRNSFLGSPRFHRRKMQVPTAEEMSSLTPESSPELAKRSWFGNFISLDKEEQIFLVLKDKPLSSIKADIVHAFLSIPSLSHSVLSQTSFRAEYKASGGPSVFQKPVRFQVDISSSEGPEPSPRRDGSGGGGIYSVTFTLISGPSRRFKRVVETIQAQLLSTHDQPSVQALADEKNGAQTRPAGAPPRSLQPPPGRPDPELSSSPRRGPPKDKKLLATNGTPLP

[12] = molecular target: T2, Serine/threonine-protein kinase Sgk1 (Homo sapiens) (UniProt O00141); assay: Inhibition of human recombinant SGK1 at 40 nM related to control ULK1
T2 sequence (whole entry): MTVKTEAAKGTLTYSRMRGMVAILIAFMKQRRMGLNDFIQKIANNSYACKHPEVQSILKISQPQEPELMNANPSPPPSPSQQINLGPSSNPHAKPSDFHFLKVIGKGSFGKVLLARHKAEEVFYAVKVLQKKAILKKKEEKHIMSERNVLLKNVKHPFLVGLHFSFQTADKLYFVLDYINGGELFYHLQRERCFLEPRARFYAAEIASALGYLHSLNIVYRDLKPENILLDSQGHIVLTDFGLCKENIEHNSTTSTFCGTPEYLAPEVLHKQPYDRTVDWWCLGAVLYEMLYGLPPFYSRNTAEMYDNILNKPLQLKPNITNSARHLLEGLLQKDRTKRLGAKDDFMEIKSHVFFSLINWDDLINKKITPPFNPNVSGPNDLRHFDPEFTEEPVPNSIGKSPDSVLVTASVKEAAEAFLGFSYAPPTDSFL

[13] = molecular target: T3, Serine/threonine-protein kinase Sgk3 (Homo sapiens) (UniProt Q96BR1); assay: Inhibition of human recombinant SGK3 at 40 nM related to control ULK1
T3 sequence (whole entry): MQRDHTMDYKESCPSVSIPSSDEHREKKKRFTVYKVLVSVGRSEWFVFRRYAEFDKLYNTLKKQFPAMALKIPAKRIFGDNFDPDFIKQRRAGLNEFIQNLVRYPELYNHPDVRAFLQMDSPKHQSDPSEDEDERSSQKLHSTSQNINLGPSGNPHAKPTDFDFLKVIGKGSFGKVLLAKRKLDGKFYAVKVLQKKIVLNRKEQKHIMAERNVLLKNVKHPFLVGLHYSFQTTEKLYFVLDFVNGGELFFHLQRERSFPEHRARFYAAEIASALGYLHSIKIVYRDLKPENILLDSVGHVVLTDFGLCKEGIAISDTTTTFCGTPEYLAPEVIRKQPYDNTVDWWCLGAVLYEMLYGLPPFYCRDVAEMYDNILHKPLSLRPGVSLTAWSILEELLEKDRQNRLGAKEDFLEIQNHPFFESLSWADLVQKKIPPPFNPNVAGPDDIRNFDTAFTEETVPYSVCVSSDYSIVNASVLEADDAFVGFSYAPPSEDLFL

Calcium/calmodulin-dependent protein kinase type II subunit delta (Homo sapiens), sequence (Q13557 whole entry): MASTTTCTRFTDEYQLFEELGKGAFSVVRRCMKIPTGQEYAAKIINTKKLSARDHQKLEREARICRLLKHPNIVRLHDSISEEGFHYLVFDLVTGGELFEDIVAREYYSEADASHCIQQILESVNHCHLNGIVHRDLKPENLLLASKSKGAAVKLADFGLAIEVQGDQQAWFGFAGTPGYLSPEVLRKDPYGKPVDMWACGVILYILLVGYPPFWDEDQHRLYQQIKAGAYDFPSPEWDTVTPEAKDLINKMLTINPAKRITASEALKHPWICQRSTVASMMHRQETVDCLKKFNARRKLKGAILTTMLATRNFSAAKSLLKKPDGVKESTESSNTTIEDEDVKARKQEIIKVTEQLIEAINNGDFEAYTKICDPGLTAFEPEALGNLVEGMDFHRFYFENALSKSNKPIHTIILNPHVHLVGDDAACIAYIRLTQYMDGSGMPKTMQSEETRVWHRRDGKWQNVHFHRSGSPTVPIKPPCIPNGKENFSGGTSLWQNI

inhibition [1]: 9% | inhibition [2]: 0% | fold change (FC) [3]: 0.41
SMILES: CNC(=O)c1ccccc1Oc1nc(Nc2cc(OC)c(OC)c(OC)c2)ncc1Br

inhibition [4]: 8% | inhibition [5]: 0% | inhibition [6]: 0% | fold change (FC) [7]: 0.47 | fold change (FC) [8]: 0
SMILES: CC(C)[C@H](NC(=O)c1cc(-c2cnn3cc(-c4ccc(OCCN5CCCCC5)cc4)cnc23)cs1)C(F)(F)F

inhibition [9]: 34% | inhibition [10]: 0% | fold change (FC) [11]: 0.03 | fold change (FC) [12]: 0.1 | fold change (FC) [13]: 0
SMILES: O=C(N[C@@H](C1CC1)C(F)(F)F)c1cc(-c2cnn3cc(-c4ccc(F)cc4)cnc23)cs1
inhibition (U2OS): Dose-Dependent Effect

Reference: ChEMBL document CHEMBL5653631, “A Potent and Selective ULK1 Inhibitor Suppresses Autophagy and Sensitizes Cancer Cells to Nutrient Stress” (iScience, 2018)
